Screens: PubChem, Broad Institute
Many of the other results were omitted from the sample, so hits are more common in it than they were.
GASC1 inh: inhibitors of human demethylase GASC-1 KDM4C; Q9H3R0; GST-KDM4C 2-372, H3K9me3 peptide, LANCE TR-FRET; inhibition, % at 12.5 µM; hit rate 0.15% among 96,000; AID 720574;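 active = mean replicate inhibition above about 25%, with at least 55% of replicates also reaching it, limit read from the data, passing the limit was not always enough; inconclusive = only one of those two conditions met; inactive = neither condition met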
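System – N-terminal GST-fused human GASC-1 (KDM4C) fragment, residues 2-372 · Input – enzyme final amount 10 nM · Technique – LANCE TR-FRET, Eu antibody, ULight-streptavidin, EDTA, ex 340 nm, em 618/671 nm · Medium – HEPES buffer, pH 7.5, plus ascorbate · Incubation – enzyme reaction 30 min, then detection 60 min, both room temperature · Reagent – H3K9me3 peptide with Fe(II)/2OG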
T cruzi growth-1: T. cruzi proliferation inhibition | T. cruzi beta-gal in NIH3T3, GalScreen luminescence, 90 h | inhibition, % at 8.34 µM | hit rate 5.9% among 77,000;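 active = mean inhibition above about 93%, with at least 55% of replicates each passing it, limit read from the data, passing the limit was not always enough; inconclusive = only one of those two conditions holds; inactive = neither condition holds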
IDH1 R132H inh: IDH1 R132H (human) inhibition | AID 624101 | inhibition, % at 10 µM | hit rate 0.18% among 70,000 | IDH1 R132H reductase, diaphorase/resazurin fluorescence, 60 min | O75874; in the data active = inhibition above about 34%; inconclusive = no clear call, values can overlap the other calls; inactive = below about 11%;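 also: 0% = DMSO and 100% = no enzyme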
Target sequence (O75874 whole entry R132H): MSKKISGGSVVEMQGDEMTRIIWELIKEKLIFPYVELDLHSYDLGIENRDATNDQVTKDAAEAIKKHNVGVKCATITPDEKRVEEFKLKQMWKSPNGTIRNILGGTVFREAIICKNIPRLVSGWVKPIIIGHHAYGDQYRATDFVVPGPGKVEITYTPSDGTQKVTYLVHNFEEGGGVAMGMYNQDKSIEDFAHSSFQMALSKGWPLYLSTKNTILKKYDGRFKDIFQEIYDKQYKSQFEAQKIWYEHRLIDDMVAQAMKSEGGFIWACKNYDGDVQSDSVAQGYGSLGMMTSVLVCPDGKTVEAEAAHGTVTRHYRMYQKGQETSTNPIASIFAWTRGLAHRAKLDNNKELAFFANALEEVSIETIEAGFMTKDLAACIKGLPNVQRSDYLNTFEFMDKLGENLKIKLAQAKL
T cruzi growth-2: Trypanosoma cruzi proliferation inhibition; shares compounds with T cruzi growth-1; T. cruzi beta-gal in NIH3T3, GalScreen luminescence, 90 h; inhibition, % at 8.35 µM; hit rate 72% among 5,600; AID 651739;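 active = mean replicate inhibition above about 95% and at least 55% of replicates individually reaching it, limit read from the data; inconclusive = only one of the two criteria is met; inactive = neither criterion is met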
T cruzi growth-3: Trypanosoma cruzi proliferation inhibition. shares compounds with T cruzi growth-1. T. cruzi beta-gal in NIH3T3, GalScreen luminescence, 90 h. inhibition, % at 2.09 µM. hit rate 21% among 5,600. AID 651740;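 active = mean inhibition above about 95%, with at least 55% of replicates also reaching it, limit read from the data; inconclusive = meets just one of the two conditions; inactive = meets neither condition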;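 also: plate controls were neutral control median for no effect and positive control median for full effect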
3T3 cytotox: kills mouse NIH/3T3 fibroblasts; shares compounds with T cruzi growth-1; hit rate 14% among 5,600; AID 651742; NIH/3T3 viability, CellTiter-Glo ATP luminescence, 90 h; cytotoxicity (signal decrease), % at 8.35 µM;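 active = mean signal decrease across replicates above about 35% based on untreated-well scatter, with enough replicates individually passing, limit read from the data; inconclusive = no rule stated though some were filed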;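 also: 0% = median of neutral control wells and 100% = median of positive control wells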
3T3 cytotox 2: NIH/3T3 (mouse) viability loss; AID 651744; hit rate 56% among 5,600; inhibition, % at 24.9 µM; NIH/3T3 viability, CellTiter-Glo ATP luminescence, 90 h; shares compounds with T cruzi growth-1;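 active = mean loss of cell viability signal at or above a set limit, and enough replicates individually reaching it; inconclusive = meets only the mean limit or only the replicate share; inactive = meets neither condition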;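 also: 0% = median of neutral control wells and 100% = median of positive control wells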
* = called active by the depositor; ? = inconclusive; . = no result shown.

SMILES	GASC1 inh	T cruzi growth-1	IDH1 R132H inh	T cruzi growth-2	T cruzi growth-3	3T3 cytotox	3T3 cytotox 2
O=C(C[C@H]1C=C[C@@H](NC(=O)c2cccc(F)c2)[C@H](CO)O1)NCc1ccc(Oc2ccccc2)cc1	-1	8	0	.	.	.	.
Cc1ccc(S(=O)(=O)Nc2ccc3c(c2)C(=O)N([C@H](C)CO)C[C@H](C)[C@H](CN(C)S(=O)(=O)c2ccc(C)cc2)OCCCC[C@H](C)O3)cc1	1	?	-2	105*	107*	-11	-11
COc1ccc(CNC(=O)C[C@H]2C[C@@H]3c4cc(N(C)C)ccc4O[C@@H]3[C@@H](CO)O2)cc1	19	.	.	.	.	.	.
C[C@@H]1CN([C@H](C)CO)C(=O)c2cccc(NC(=O)c3cnccn3)c2O[C@@H]1CN(C)Cc1ccc(Cl)c(Cl)c1	-2	68	0	.	.	.	.
O=C(Nc1ccccc1)N1CCCCN2[C@H](CO)[C@@H](c3ccc(C#CC4CC4)cc3)[C@@H]2C1	0	86	.	.	.	.	.
C/C=C/c1ccc2c(c1)O[C@H](CN(C)Cc1ccncc1)[C@@H](C)CN([C@H](C)CO)S2(=O)=O	1	108*	42*	97*	?	45*	74*
COCC#Cc1ccc([C@H]2[C@H](CO)N3CCCCN(C(=O)NC4CCCC4)C[C@@H]23)cc1	0	92	.	.	.	.	.
C[C@H](CO)N1C[C@H](C)[C@H](CN(C)S(=O)(=O)c2ccc(Cl)cc2)OCCCC[C@H](C)Oc2ccc(NS(=O)(=O)c3ccccc3)cc2C1=O	-2	?	.	99*	87	-4	-15
CCCN(C)C[C@H]1Oc2cc(C#CC3CCCCC3)ccc2S(=O)(=O)N([C@@H](C)CO)C[C@@H]1C	-1	58	0	.	.	.	.
C[C@@H]1CN([C@@H](C)CO)C(=O)c2cc(NS(=O)(=O)c3cccs3)ccc2O[C@@H](C)CCCCO[C@H]1CN(C)Cc1ccc(C(=O)O)cc1	-1	-69	.	.	.	.	.
COc1ccc(S(=O)(=O)N(C)C[C@H]2Oc3ccc(NC(=O)Cc4ccccc4)cc3CC(=O)N([C@@H](C)CO)C[C@@H]2C)cc1	-1	.	0	.	.	.	.
COCC#Cc1ccc2c(c1)O[C@@H](CN(C)Cc1cccnc1)[C@H](C)CN([C@H](C)CO)S2(=O)=O	-2	52	16	.	.	.	.
CC(C)(C)c1ccc(S(=O)(=O)NCc2cccnc2)cc1	.	.	0	.	.	.	.
COCC(=O)Nc1ccc2c(c1)OC[C@@H](C)N(C(=O)c1ccccc1)C[C@@H](C)[C@@H](OC)CN(C)C2=O	0	-15	0	.	.	.	.
CCCN(C)C[C@@H]1Oc2cc(C#Cc3ccccc3OC)ccc2S(=O)(=O)N([C@H](C)CO)C[C@@H]1C	-2	97*	0	108*	81	21	107*
CC(C)NC(=O)Nc1ccc2c(c1)C(=O)N([C@H](C)CO)C[C@H](C)[C@H](CN(C)C(=O)CCCN(C)C)OCCCC[C@@H](C)O2	7	18	-1	.	.	.	.
COc1cccc(S(=O)(=O)N(C)C[C@@H]2Oc3ncc(C#Cc4cccc(F)c4)cc3C(=O)N([C@H](C)CO)C[C@@H]2C)c1	-1	110*	.	102*	57	29	33*
C[C@H](CO)N1C[C@H](C)[C@@H](CN(C)CC2CC2)OCCCC[C@H](C)Oc2ccc(NC(=O)Nc3ccc(C(F)(F)F)cc3)cc2C1=O	0	57	.	.	.	.	.
N#Cc1ccc(-c2ccc3c(c2)[C@@H]2[C@@H](CCN2C(=O)c2ccccc2F)[C@@H](CO)N3)cc1	1	102*	.	103*	82	21	50*
C[C@@H]1CCCCO[C@H](CN(C)S(=O)(=O)c2cccs2)[C@H](C)CN([C@H](C)CO)C(=O)c2cc(NC(=O)NC3CCCCC3)ccc2O1	-3	81	2	.	.	.	.
Cc1ccc(S(=O)(=O)N(C)C[C@@H]2OCCCC[C@H](C)Oc3ccc(NC(=O)Nc4ccc(F)cc4)cc3C(=O)N([C@H](C)CO)C[C@@H]2C)cc1	0	109*	-1	97*	107*	3	41*
CC(C)(O)C#Cc1ccc([C@H]2[C@H](CO)N3CCCCN(C(=O)c4ccc(F)cc4)C[C@@H]23)cc1	-1	122*	.	?	-11	13	20
